Sampled rows, rich in hits. Any-hit rate of the full collection: about 2.2%.
GLD-1 TGE inh = GLD-1/TGE RNA complex disruptors, primary screen, biochemical, fluorescence polarization. Female germline-specific tumor suppressor gld-1 (Caenorhabditis elegans), Q17339. purified GLD-1 + fluorescein TGE RNA. inhibition, % at 5.96 µM. actives 0.44% (n = 320,000);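 active means percent inhibition above a per-plate cutoff, the plate mean of test compounds plus 3 SD, cut at about 30% in these data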;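 further: 0% = DMSO wells with GLD-1 and probe and 100% = wells lacking GLD-1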
Target sequence (Q17339 whole entry, looked up): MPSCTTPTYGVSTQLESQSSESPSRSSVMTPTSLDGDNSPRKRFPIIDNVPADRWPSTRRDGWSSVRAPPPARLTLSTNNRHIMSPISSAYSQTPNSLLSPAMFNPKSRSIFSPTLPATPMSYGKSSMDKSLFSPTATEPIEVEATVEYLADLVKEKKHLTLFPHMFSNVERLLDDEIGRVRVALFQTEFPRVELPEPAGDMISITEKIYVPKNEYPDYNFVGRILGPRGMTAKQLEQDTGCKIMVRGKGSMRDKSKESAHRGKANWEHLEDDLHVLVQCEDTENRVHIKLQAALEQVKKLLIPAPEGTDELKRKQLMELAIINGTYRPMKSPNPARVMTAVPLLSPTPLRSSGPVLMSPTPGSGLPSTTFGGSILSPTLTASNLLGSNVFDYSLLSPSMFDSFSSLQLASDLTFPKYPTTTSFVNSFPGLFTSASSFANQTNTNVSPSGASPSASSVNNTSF
EBV gp42 inh = Epstein-Barr virus gp42 inhibitors, primary screen, biochemical, uHTS, fluorescence polarization. Fluorescence polarization binding assay, mP read-out. AID 1085, 2008. inhibition, % (tested at 21.74 µM). actives 0.42% (n = 220,000); in the data active means inhibition above about 50%
BCLXL inh = inhibitors of human Bcl-xL, primary screen, biochemical, fluorescence polarization, HTS; Bcl-2-like protein 1 (Homo sapiens), Q07817; GST-Bcl-xL / FITC-Bim BH3 peptide fluorescence polarization; actives 0.7% (n = 320,000); AID 2129, 2009; inhibition, % at 10.9 µM;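 active means inhibition above the mean of all tested compounds plus 3 SD, cutoff set per campaign, cut at about 30% in these data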;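 further: 0% = DMSO wells and 100% = unlabeled Bim-BH3 peptide competitor; inhibitors lower millipolarization by displacing the labeled peptide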
Target sequence (Q07817 whole entry, looked up): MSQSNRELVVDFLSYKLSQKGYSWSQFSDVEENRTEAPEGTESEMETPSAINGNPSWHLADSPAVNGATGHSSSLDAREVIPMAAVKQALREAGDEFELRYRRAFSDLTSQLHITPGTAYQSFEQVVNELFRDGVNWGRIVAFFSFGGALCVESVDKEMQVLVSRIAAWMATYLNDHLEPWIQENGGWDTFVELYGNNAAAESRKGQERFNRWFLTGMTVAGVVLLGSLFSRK
IMP-1 inhibitor = IMP-1 metallo-beta-lactamase inhibitors, primary screen, biochemical, epi-absorbance readout, Pseudomonas aeruginosa enzyme | purified IMP-1, nitrocefin hydrolysis, epi-absorbance fluorescence | inhibition, % at 5.6 µM | actives 0.45% (n = 290,000) | AID 1556, 2009;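 active means inhibition above the mean plus 3 SD of all compounds in the same screening run, cut at about 4.5% in these data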;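 further: 0% = IMP-1 with DMSO and 100% = DMSO wells lacking enzyme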
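system = purified recombinant IMP-1 beta-lactamase | amount = 0.2 nM IMP-1, as dispensed | medium = HEPES buffer pH 7.1 with ZnSO4 and Brij 35 | times = 25 °C, 15 min preincubation, 25 min reaction | detection = plate fluorescence quenching by hydrolysis product, ex 480/em 530 nm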
VIM-2 inhibitor = VIM-2 metallo-beta-lactamase inhibitors, primary screen, biochemical, epi-absorbance readout, Pseudomonas aeruginosa enzyme; purified VIM-2, nitrocefin hydrolysis, epi-absorbance fluorescence; inhibition, % at 5.6 µM; actives 0.89% (n = 290,000); AID 1527, 2009;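 active means inhibition above the mean of all tested compounds plus 3 SD, cutoff set per screening run, cut at about 7.5% in these data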;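 further: red hydrolysis product quenches plate fluorescence so inhibitors raise well fluorescence; 0% = enzyme with DMSO and 100% = DMSO without enzyme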
MEX-5 binding = MEX-5 zinc finger RNA-binding disruptors – biochemical, C. elegans, fluorescence polarization, MLPCN library, primary screen; Zinc finger protein mex-5 (Caenorhabditis elegans), Q9XUB2; MEX-5/FITC-TCR2 RNA binding; active compounds read low; activity score (negative = inhibition of binding), % at 10 µM; actives 0.38% (n = 300,000); AID 1832, 2009;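 active means inhibition past about -25% in most replicates, and total fluorescence under double the plate's negative control median, limit read from the data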;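 further: 0% = DMSO and -100% = 5 µM competing unlabeled TCR2 RNA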
GLD-1 TGE cf = GLD-1/TGE RNA binding inhibitors, retest, confirmation, biochemical, fluorescence polarization, triplicate. inhibition, % at 5.96 µM. GLD-1/FL-TGE RNA fluorescence polarization. actives 10% (n = 550). shares compounds with GLD-1 TGE inh. AID 2459, 2010;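 active means average inhibition across triplicates above the hit cutoff set in the primary screen, cut at about 32% in these data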;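 further: 0% = GLD-1 with RNA probe and DMSO and 100% = wells lacking GLD-1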
* hit, by the source's call.

What do the screens show for `COc1ccc(NC(=O)CSCC(=O)Nc2ccc(C)c(S(=O)(=O)N3CCCCCC3)c2)cc1`?
GLD-1 TGE inh: -1; BCLXL inh: -4; MEX-5 binding: 2

How did COc1ccc(O)c(/C=c2/sc3nc4cc(C)c(C)cc4n3c2=O)c1 do in these assays?
EBV gp42 inh: -18; IMP-1 inhibitor: -4; VIM-2 inhibitor: -6; MEX-5 binding: 0

How did CN1CCN(C(=S)c2ccc([N+](=O)[O-])cc2)CC1 do in these assays?
GLD-1 TGE inh: 79*; EBV gp42 inh: -24; BCLXL inh: 3; IMP-1 inhibitor: 0; VIM-2 inhibitor: 0; MEX-5 binding: 2; GLD-1 TGE cf: 0

How did CC(=O)Oc1ccccc1/C=C/c1nc2ccccc2c(=O)o1 do in these assays?
GLD-1 TGE inh: -1; BCLXL inh: 11; IMP-1 inhibitor: -3; VIM-2 inhibitor: -2; MEX-5 binding: -8

How did CCc1ccc[n+](-c2[nH]c(=O)sc2/C=N/N=C(\N)[O-])c1 do in these assays?
GLD-1 TGE inh: 4; EBV gp42 inh: -15; BCLXL inh: 3; IMP-1 inhibitor: -5; VIM-2 inhibitor: -5; MEX-5 binding: -3

Results for CC(=O)Oc1cccc2c1C(=O)c1c(OC(C)=O)cc(C(=O)O)cc1C2=O ?
GLD-1 TGE inh: 52*; EBV gp42 inh: -20; BCLXL inh: 19; IMP-1 inhibitor: -3; VIM-2 inhibitor: -2; MEX-5 binding: -16; GLD-1 TGE cf: 41*

Results for CCOC(=O)CCC(=O)NCc1ccc2c(c1)cc(C)n2C ?
GLD-1 TGE inh: 31*; EBV gp42 inh: 14; BCLXL inh: 38*; IMP-1 inhibitor: -2; VIM-2 inhibitor: -5; MEX-5 binding: -4; GLD-1 TGE cf: 11

How did COc1ccc(Cl)cc1NC(=O)C1(c2cccs2)CCOCC1 do in these assays?
GLD-1 TGE inh: -3; EBV gp42 inh: -11; BCLXL inh: 4; IMP-1 inhibitor: -3; VIM-2 inhibitor: -3; MEX-5 binding: 0

How did CCCn1c(C)cc(C(=O)CN2C(=O)c3cccc(N)c3C2=O)c1C do in these assays?
GLD-1 TGE inh: 35*; EBV gp42 inh: 0; BCLXL inh: 28; IMP-1 inhibitor: -1; VIM-2 inhibitor: -1; GLD-1 TGE cf: -1

Results for CC(=O)N/C(=C\c1ccc(C)o1)C(=O)NCc1ccccc1 ?
GLD-1 TGE inh: 4; BCLXL inh: 9; IMP-1 inhibitor: -2; VIM-2 inhibitor: -4; MEX-5 binding: 0

Results for COc1ccc(-n2nc(C(=O)NCC(=O)NC3CCCC(C)C3C)c3ccccc3c2=O)cc1 (stereo not drawn) ?
GLD-1 TGE inh: 33*; BCLXL inh: 8; IMP-1 inhibitor: -2; VIM-2 inhibitor: -2; MEX-5 binding: 4; GLD-1 TGE cf: -1

What do the screens show for `COc1cccc(C(=O)N2CCN(C(=O)c3cccc(F)c3)CC2)c1`?
GLD-1 TGE inh: 53*; EBV gp42 inh: -36; BCLXL inh: 76*; IMP-1 inhibitor: -3; VIM-2 inhibitor: -1; MEX-5 binding: -1; GLD-1 TGE cf: 5

How did Cc1ccc(N(C)S(=O)(=O)c2cccc(C(=O)NCCCN3CCCC3=O)c2)cc1 do in these assays?
GLD-1 TGE inh: -2; BCLXL inh: 4

What do the screens show for `CCCNC(=O)c1onc(CSc2ccc(Cl)cc2)c1C(=O)NCCC(C)C`?
GLD-1 TGE inh: 44*; BCLXL inh: 8; MEX-5 binding: 2; GLD-1 TGE cf: -6

Results for COC(=O)C(N)Cc1ccc(O)c(O)c1 (stereo not drawn) ?
GLD-1 TGE inh: 71*; EBV gp42 inh: 0; BCLXL inh: 11; IMP-1 inhibitor: -5; VIM-2 inhibitor: -3; MEX-5 binding: -15; GLD-1 TGE cf: 7

How did Cc1ccc(S(=O)(=O)NCC(=O)OCC(=O)N2CCN(C(=O)c3ccco3)CC2)cc1C do in these assays?
GLD-1 TGE inh: 4; BCLXL inh: -4; MEX-5 binding: 0

Results for CC1(C)CC(=O)C2=C(C1)Nc1cc(Cl)ccc1S2 ?
GLD-1 TGE inh: 35*; EBV gp42 inh: 16; BCLXL inh: 34*; IMP-1 inhibitor: -4; VIM-2 inhibitor: -2; MEX-5 binding: -5; GLD-1 TGE cf: 5

How did COC(=O)c1c(C(=O)OC)c2cc(C(=O)c3ccccc3)ccn2c1Cl do in these assays?
GLD-1 TGE inh: 0; EBV gp42 inh: -8; BCLXL inh: 6; IMP-1 inhibitor: -6; VIM-2 inhibitor: 7; MEX-5 binding: 1

What do the screens show for `Oc1c(C=Nc2ccccc2)sc2ccccc12`?
GLD-1 TGE inh: -39; EBV gp42 inh: -128; BCLXL inh: -40; IMP-1 inhibitor: -2; VIM-2 inhibitor: 1; MEX-5 binding: -2

What do the screens show for `CC(OC(=O)Cn1cnc2c1c(=O)n(C)c(=O)n2C)C(=O)c1ccccc1` (stereo not drawn)?
GLD-1 TGE inh: -2; BCLXL inh: -2; MEX-5 binding: 0

How did CN1C(=O)N(C)c2ccc(C=O)c3cccc1c23 do in these assays?
GLD-1 TGE inh: 40*; EBV gp42 inh: 49; BCLXL inh: 72*; IMP-1 inhibitor: -3; VIM-2 inhibitor: 6; MEX-5 binding: -18; GLD-1 TGE cf: 23

How did CC(=O)C1=C(C)OC(N)=C(C#N)C1c1ccco1 (stereo not drawn) do in these assays?
GLD-1 TGE inh: 39*; EBV gp42 inh: -6; BCLXL inh: 60*; IMP-1 inhibitor: -5; VIM-2 inhibitor: 1; MEX-5 binding: -14; GLD-1 TGE cf: 3

What do the screens show for `CCOC(=O)CSc1nc(N2CCOCC2)c2c(c1C#N)CC(C)(C)OC2`?
GLD-1 TGE inh: 0; BCLXL inh: 0; IMP-1 inhibitor: -1; VIM-2 inhibitor: -1; MEX-5 binding: 1

Results for Cc1ccc(NC(=O)Cn2ccc(=O)[nH]c2=O)cc1 ?
GLD-1 TGE inh: -3; BCLXL inh: 2; IMP-1 inhibitor: -2; VIM-2 inhibitor: -2; MEX-5 binding: 0

How did CCSC1(SCC)N=C(N)C2(C#N)C(c3ccccc3)NC3=C(CCC3)C12C#N (stereo not drawn) do in these assays?
GLD-1 TGE inh: 50*; EBV gp42 inh: -23; BCLXL inh: 27; IMP-1 inhibitor: 1; VIM-2 inhibitor: -2; MEX-5 binding: 0; GLD-1 TGE cf: -2

Assay outcomes (PubChem)
